Calls of active or inactive are those of the source. The calls are words filed in the database; no cut-off is given here.
Columns and labels:
[1] = Induction of cleavage arrest in embryonic cells of Xenopus laevis stage 8 blastulae at 0.5 ug/mL after 20 hrs by animal cap assay; assay type: functional
Procedure, shortened: (§1)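 Single inner-surface cells taken from animal caps of X. laevis stage 8 blastulae, freed in Ca/Mg-free medium (50 mM phosphate, 35 mM NaCl, 1 mM KCl, pH 7.0). Two or three cells per well in NAM/2 with 2 mg/mL γ-globulin, non-nutritive. Test concentrations 0.1, 0.5, 2, 10, 50 and 200 µg/mL. Cultured 20 h at 25 °C. Read-out: percentage of cells with cleavage arrest.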

Xenopus laevis = organism: Xenopus laevis; experiment: Induction of cleavage arrest in embryonic cells of Xenopus laevis stage 8 blastulae after 20 hrs by animal cap assay; assay type: functional, cell-based; procedure, shortened: as §1

CCCCCCCCCC(=O)OCC1=C[C@@H]2C(=O)[C@]3(C=C(C)[C@H](O)[C@@]3(O)[C@@H]1O)[C@H](C)C[C@@H]1[C@H]2C1(C)C
Activity [1]: >75%

CCCCC/C=C\C=C\C(=O)O[C@H]1C(C)=C[C@]23C(=O)[C@@H](C=C(CO)[C@@H](O)[C@]12O)[C@H]1[C@@H](C[C@H]3C)C1(C)C
Activity [1]: >75%

CCCCC/C=C\C=C\C(=O)OCC1=C[C@@H]2C(=O)[C@]3(C=C(C)[C@H](O)[C@@]3(O)[C@@H]1O)[C@H](C)C[C@@H]1[C@H]2C1(C)C
Activity [1]: >75%

C=C1[C@H](OC(C)=O)[C@@H](OC(=O)c2ccccc2)[C@@H](OC(C)=O)C(C)(C)[C@H]2O[C@](O)([C@H](C)C2=O)[C@@]2(OC(C)=O)C[C@H](C)[C@H](OC(C)=O)[C@@H]2[C@H]1OC(C)=O
Activity (Xenopus laevis): inactive

CCCCC/C=C/C=C/C(=O)O[C@H]1C(C)=C[C@]23C(=O)[C@@H](C=C(COC(C)=O)[C@@H](O)[C@]12O)[C@H]1[C@@H](C[C@H]3C)C1(C)C
Activity [1]: >75%

CCCCC/C=C\C=C\C(=O)O[C@H]1C(C)=C[C@]23C(=O)[C@@H](C=C(COC(C)=O)[C@@H](O)[C@]12O)[C@H]1[C@@H](C[C@H]3C)C1(C)C
Activity [1]: >75%

CCCCC/C=C/C=C/C(=O)O[C@@H]1C(CO)=C[C@@H]2C(=O)[C@]3(C=C(C)[C@H](O)[C@@]13O)[C@H](C)C[C@@H]1[C@H]2C1(C)C
Activity [1]: >75%

C=C1[C@H](OC(=O)c2ccccc2)[C@H]2[C@@H](OC(C)=O)[C@](C)(O)[C@H](OC(C)=O)[C@]2(O)C(=O)[C@@H](C)[C@H]2O[C@@H]2C(C)(C)C(=O)[C@H](O)[C@H]1OC(=O)c1ccccc1
Activity (Xenopus laevis): inactive

CCCCC/C=C/C=C/C(=O)O[C@H]1C(C)=C[C@]23C(=O)[C@@H](C=C(CO)[C@@H](O)[C@]12O)[C@H]1[C@@H](C[C@H]3C)C1(C)C
Activity [1]: >75%

CCCCC/C=C\C=C\C(=O)O[C@H]1C(C)=C[C@]23C(=O)[C@@H](C=C(CO)[C@@H](OC(C)=O)[C@]12O)[C@H]1[C@@H](C[C@H]3C)C1(C)C
Activity [1]: >75%

CCCCC/C=C/C=C/C(=O)OCC1=C[C@@H]2C(=O)[C@]3(C=C(C)[C@H](O)[C@@]3(O)[C@@H]1O)[C@H](C)C[C@@H]1[C@H]2C1(C)C
Activity [1]: >75%
